Screening results: PubChem, The Scripps Research Institute Molecular Screening Center
OX1R antag-1 – OX1R (human) antagonism; O43613; OX1R-expressing cells, FRET antagonist read-out; inhibition, % at 6.6 µM; hit rate 1.8% among 330,000; in the data active = inhibition mostly above about 38%, no sharp cut-off; inactive = mostly below about 40%;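 also: 0% = agonist challenge alone and 100% = reference antagonist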
OX1R antag-2 – human HCRTR1 antagonism | CHO/OX1R cells, Fluo-8 calcium fluorescence, orexin A | inhibition, % at 5 µM | hit rate 0.43% among 330,000;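 active = inhibition above its plate's threshold, mean inhibition of all tested compounds on the plate plus 3 SD, cut at about 37% in these data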;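 also: 0% = orexin A challenge wells and 100% = SB-334867-A antagonist wells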
TRPN1 ag – agonists of zebrafish TRPN1 channel | HEK293 zebrafish TRPN1-YFP, Fluo-8 calcium fluorescence; 100% = response to 87 µM carbachol | activation, % at 3 µM | hit rate 0.18% among 220,000;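 active = activation above its plate's cutoff, the mean activation of test wells on that plate plus 3 SD, cut at about 19% in these data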;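 also: 0% = DMSO alone and 100% = 87 µM carbachol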
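Material – zebrafish TRPN1-YFP in HEK293 cells · Doses – 3 µM single point · Schedule – dye 1 h 37 °C plus 30 min RT · Signal – Fluo-8 calcium fluorescence, excitation 470-495 nm, emission 515-575 nm · Read-out – % activation versus carbachol response · Control set – carbachol high, DMSO low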
TRPML3 agonist – activates the human TRPML3 channel | activation, % at 3 µM | AID 1448 | hit rate 0.29% among 220,000 | HEK293 TRPML3-YFP, Fluo-8 calcium fluorescence; 100% = the carbachol control signal;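 active = activation above its plate's cutoff, the mean activation of the plate's test wells plus 3 SD, cut at about 12% in these data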;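 also: 0% = DMSO only wells and 100% = carbachol wells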
Target sequence (Q8TDD5 whole entry, looked up): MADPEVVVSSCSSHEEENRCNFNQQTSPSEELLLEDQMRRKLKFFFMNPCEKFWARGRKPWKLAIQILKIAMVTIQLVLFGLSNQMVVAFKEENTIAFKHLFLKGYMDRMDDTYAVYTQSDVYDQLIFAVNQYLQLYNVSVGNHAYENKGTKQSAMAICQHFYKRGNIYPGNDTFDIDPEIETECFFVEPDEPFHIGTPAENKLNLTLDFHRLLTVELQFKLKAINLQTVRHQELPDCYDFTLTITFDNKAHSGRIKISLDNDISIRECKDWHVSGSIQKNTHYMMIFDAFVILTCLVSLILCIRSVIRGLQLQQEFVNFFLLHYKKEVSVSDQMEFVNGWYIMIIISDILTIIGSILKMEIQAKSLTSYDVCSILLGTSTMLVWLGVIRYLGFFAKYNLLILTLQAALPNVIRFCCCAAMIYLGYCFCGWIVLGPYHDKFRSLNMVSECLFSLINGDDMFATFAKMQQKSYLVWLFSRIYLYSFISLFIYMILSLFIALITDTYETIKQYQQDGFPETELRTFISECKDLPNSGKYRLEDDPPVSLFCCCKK
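system = HEK293 cells stably carrying human TRPML3-YFP | doses = one concentration, 3 µM nominal, 0.3% DMSO | timing = dye loading 1 h 37 °C then 30 min ambient, 125 s read | detection = Fluo-8 calcium dye fluorescence, ex 470-495, em 515-575 nm | benchmarks = high control carbachol 87 µM, low control DMSO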
CHO parental Ca – counter-screen for OX1R antagonists: effect in parental CHO cells. hit rate 0.63% among 330,000. parental CHO-K1, ATP-induced calcium, Fluo-8 fluorescence. inhibition, % at 5.6 µM;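 active = inhibition above that plate's mean sample inhibition plus 3 SD, cut at about 26% in these data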;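 also: 0% = ATP-challenged DMSO wells and 100% = DMSO wells without ATP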
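Assay system: untransfected parental CHO cell line. Also added: ATP agonist challenge. Dosing: one dose, 5.6 µM nominal. Measured by: Fluo-8 fluorescence. Read-out: % inhibition. Benchmarks: ATP wells versus no-ATP DMSO wells. Repeats: no replicates.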
* hit, by the source's call; / = not tested or not shown. In the library only some 2.5% were active in any assay of this set; here they are far more common.

SMILES	OX1R antag-1	OX1R antag-2	TRPN1 ag	TRPML3 agonist	CHO parental Ca
Cc1c(C(=O)NN)nn(-c2ccc(F)cc2)c(=O)c1C#N	48*	-10	/	/	0
O=C(CNC(=O)c1ccc([N+](=O)[O-])cc1)c1ccccc1	47*	6	-1	0	2
Cc1cccc(NS(=O)(=O)c2nnc(NC(=O)c3cccc(C)c3)s2)c1	63*	17	/	/	1
CC(=O)Nc1ccc(S(=O)(=O)N(Cc2ccco2)Cc2cc3ccccc3[nH]c2=O)cc1	39*	-13	/	/	-27
O=C(CN1CCC(c2nc3ccccc3s2)CC1)N1CCCCC1	13	-24	3	3	-20
O=S(=O)(c1ccccc1)N1CCN(C(c2ccccc2)c2ccc(OC(F)(F)F)cc2)CC1 (centres undefined)	10	-22	/	/	-23
COc1cc(CN(C2CCCCC2C)S(=O)(=O)c2ccc(S(=O)(=O)NC3CC3)cc2)cc(OC)c1OC (centres undefined)	37	-4	1	1	-28
COc1cc(CN(CCN(C)C)Cc2ccccc2)ccc1OCc1ccccc1	-6	-20	/	/	-16
Cc1cc(Cl)ccc1OCC(=O)Nc1ccncc1	16	8	/	/	49*
Cc1noc(C)c1CSc1nc2ccccc2[nH]1	11	-16	0	0	-9
COc1ccc(Cl)cc1NC(=O)CSc1nnc(Cc2ccc(C)cc2)c(=O)[nH]1	50*	-15	/	/	-5
CC1(NC(=O)Nc2cccc(Br)c2)CCS(=O)(=O)C1 (centres undefined)	6	-18	/	/	1
O=C(CN1C(=O)S/C(=C/c2cc(Br)cs2)C1=O)N1CCOCC1	9	-13	1	1	6
Cc1ccccc1C(=O)N1CCN(c2ccc(NC(=O)CSc3ccc(Cl)cc3)cc2)CC1	23	13	5	1	31*
O=S(=O)(c1ccc(Cl)c(C(F)(F)F)c1)N1CCN(CC(O)COc2ccccc2F)CC1 (centres undefined)	7	-26	/	/	-13
CCCNC(=O)c1ccc(-c2nc3ccccc3s2)s1	61*	9	3	1	-9
C[C@@H]1CN([C@@H](C)CO)C(=O)c2cc(NC(=O)Nc3ccc(F)cc3)ccc2O[C@@H]1CN(C)Cc1ccc(Oc2ccccc2)cc1	1	9	/	/	4
CCN(CC)c1ccc(/C=C/C(=O)c2ccc(Br)cc2)cc1	15	99*	56*	59*	91*
Cn1c(=NC(=O)CS(=O)(=O)c2ccccc2)sc2ccccc21	1	-13	/	/	-6
Cc1nc2ccc(NS(=O)(=O)c3ccc(C)c(C)c3)cc2s1	37	32	3	2	55*
Nc1cc2c(cc1[N+](=O)[O-])OCCO2	49*	-18	-1	0	-14
CN1CCN(C(=O)/C=C/c2ccc([N+](=O)[O-])cc2)CC1	61*	-7	1	1	-10
CCN(CC)S(=O)(=O)c1ccc(S(=O)(=O)N2CCCC(C(=O)NC3CC3)C2)cc1 (centres undefined)	12	-1	/	/	7
COCc1c(C(=O)NCCOc2ccc(Cl)cc2)oc2ccccc12	34*	-8	/	/	-24
CCOC(=O)c1sc(C)c2c(=O)n(CC)nnc12	63*	7	-1	0	-9
SMILES	OX1R antag-1	OX1R antag-2	TRPN1 ag	TRPML3 agonist	CHO parental Ca
COc1ccc([N+](=O)[O-])c(S(=O)(=O)c2ccc(Cl)cc2)n1	48	38	1	2	46*
O=C(c1cc(COc2cccc(C(F)(F)F)c2)on1)N1C[C@@H]2CCC[C@H]1C2	31	-23	/	/	-6
Cc1cc(C)cc(N(CCC#N)C(=O)CSc2n[nH]c(N)n2)c1	22	-5	/	/	12
Cc1nc(Nc2ccc(C(=O)O)cc2)nc(Nc2ccc(C(=O)O)cc2)c1[N+](=O)[O-]	42*	-2	0	1	1
CCOc1ccc(Nc2nc(Cc3nnc(SCC(=O)c4ccc(C)c(C)c4)o3)cs2)cc1	56	7	-1	0	29*
COc1ccc2[nH]c3c(c2c1)CCN1C(=O)C(CC(=O)NCC24CC5CC(CC(C5)C2)C4)C[C@H](C(=O)N2CCOCC2)[C@@]31CCC1CCCC1 (some centres undefined)	3	-12	/	/	-17
O=C(O)c1cccc(-n2c(/C=C/c3ccccc3)nc3ccccc3c2=O)c1	9	-13	/	/	2
Cc1cc(C)c(NC(=O)CN(C)C(=O)CCC(=O)c2ccc(C)s2)c(C)c1	4	-51	/	/	-29
O=C(Nc1nccs1)c1ncc(Cl)c(Cl)c1Cl	12	-17	/	/	-12
Cc1cccc(Nc2nnc(SCC(=O)NC(=O)CN3CCCC3=O)s2)c1	1	-16	/	/	-12
COc1ccc(CN(C)C(=O)COc2cccc(-n3cnnn3)c2)cc1OC	5	-2	/	/	-6
CNC(=O)Nc1cccc2cccnc12	11	-3	1	0	-11
Cc1onc(-c2ccccc2)c1C(=O)NC(=S)NNC(=O)c1ccc(O)cc1O	-8	-17	-2	0	-12
NS(=O)(=O)c1ccc(N/N=C/c2ccccn2)c([N+](=O)[O-])c1	46*	-12	0	0	-3
CC(C)N1CCC(N2CCN(Cc3ccc(Oc4ncccn4)cc3)CC2CCO)CC1 (centres undefined)	8	-18	1	1	-13
O=S(=O)(c1ccc(S(=O)(=O)N2CCCC2)cc1)N1CCCCC1	22	9	/	/	-2
O=C(Nc1nc(-c2ccc(Cl)s2)cs1)c1ccncc1	44*	8	8	3	-20
COc1ccc(/C=C/C(=O)NC(=S)Nc2cc([N+](=O)[O-])ccc2O)cc1OC	60*	-6	-1	0	-19
CC1(C)CC[C@]2(C(=O)O[C@@H]3OC(CO)[C@@H](O)[C@H](O)[C@H]3O)CC[C@]3(C)C(=CCC4[C@@]5(C)CC[C@H](O[C@@H]6OC(C(=O)O)[C@@H](O)[C@H](O)[C@H]6O)C(C)(C)C5CC[C@]43C)[C@@H]2C1 (some centres undefined)	12	88*	/	/	100*
CSCCC(NS(=O)(=O)c1ccc(Cl)cc1)C(=O)OCC(=O)c1c(C)[nH]c2ccccc12 (centres undefined)	76*	79*	2	1	82*
COc1ccc(NC(=O)c2cc(-c3ccccc3OC)on2)cc1	45*	-1	1	0	-18
